The source made the active and inactive calls. No cut-off for these calls is given here.
What was measured:
[1] = target: T1, Protein deacetylase HDAC6 (Homo sapiens) (UniProt Q9UBN7); test: Inhibition of HDAC6 (unknown origin) at 10 uM after 60 mins by SAMDI […] analysis relative to control
T1 sequence (whole entry): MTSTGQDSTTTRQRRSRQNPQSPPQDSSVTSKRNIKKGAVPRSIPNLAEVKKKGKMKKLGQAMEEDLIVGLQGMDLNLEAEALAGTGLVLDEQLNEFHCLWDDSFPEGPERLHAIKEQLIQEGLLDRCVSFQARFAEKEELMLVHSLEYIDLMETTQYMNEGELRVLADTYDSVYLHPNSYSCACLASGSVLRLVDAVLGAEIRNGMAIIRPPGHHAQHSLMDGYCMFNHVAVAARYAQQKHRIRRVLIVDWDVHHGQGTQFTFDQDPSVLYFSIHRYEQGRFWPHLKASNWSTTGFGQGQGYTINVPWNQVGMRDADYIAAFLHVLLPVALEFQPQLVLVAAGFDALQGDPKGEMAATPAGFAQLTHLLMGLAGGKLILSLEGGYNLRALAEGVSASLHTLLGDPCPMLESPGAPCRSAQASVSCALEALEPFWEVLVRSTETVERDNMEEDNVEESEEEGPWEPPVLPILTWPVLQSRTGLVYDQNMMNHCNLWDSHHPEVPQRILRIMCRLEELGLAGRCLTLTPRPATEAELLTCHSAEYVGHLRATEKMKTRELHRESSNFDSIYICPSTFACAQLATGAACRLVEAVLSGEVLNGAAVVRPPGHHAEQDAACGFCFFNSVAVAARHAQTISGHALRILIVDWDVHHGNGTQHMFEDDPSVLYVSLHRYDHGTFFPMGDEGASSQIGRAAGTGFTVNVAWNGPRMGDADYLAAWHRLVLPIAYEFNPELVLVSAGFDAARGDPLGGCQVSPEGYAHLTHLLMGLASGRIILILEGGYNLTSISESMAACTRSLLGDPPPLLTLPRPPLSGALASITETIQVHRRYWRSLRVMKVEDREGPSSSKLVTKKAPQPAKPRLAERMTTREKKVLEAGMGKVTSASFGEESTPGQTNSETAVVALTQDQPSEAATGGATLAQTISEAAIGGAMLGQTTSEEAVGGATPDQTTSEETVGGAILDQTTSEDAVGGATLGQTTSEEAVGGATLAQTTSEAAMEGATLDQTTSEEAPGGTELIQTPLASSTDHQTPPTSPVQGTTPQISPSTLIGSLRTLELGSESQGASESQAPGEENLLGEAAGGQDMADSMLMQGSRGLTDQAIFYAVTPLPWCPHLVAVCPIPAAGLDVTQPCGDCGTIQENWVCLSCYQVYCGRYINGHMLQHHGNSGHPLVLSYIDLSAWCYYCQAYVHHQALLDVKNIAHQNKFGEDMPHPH
Method in brief: (§1)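 Label-free SAMDI deacetylase assay: isoform-optimized peptide substrate (50 μM) with enzyme (250 nM) and inhibitor, 60 min at 37°C. Reactions were quenched with TSA, immobilized on maleimide monolayers, washed and read by MALDI-MS. Yield came from substrate and deacetylated product peak intensities, in triplicate.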

[2] = target: T1, Protein deacetylase HDAC6 (Homo sapiens); test: Inhibition of HDAC6 (unknown origin) after 60 mins by SAMDI mass spectrometric analysis
[3] = target: T2, Histone deacetylase 8 (Homo sapiens) (UniProt Q9BY41); test: (§2) Inhibition of HDAC8 (unknown origin) after 60 mins by SAMDI […] analysis
T2 sequence (whole entry): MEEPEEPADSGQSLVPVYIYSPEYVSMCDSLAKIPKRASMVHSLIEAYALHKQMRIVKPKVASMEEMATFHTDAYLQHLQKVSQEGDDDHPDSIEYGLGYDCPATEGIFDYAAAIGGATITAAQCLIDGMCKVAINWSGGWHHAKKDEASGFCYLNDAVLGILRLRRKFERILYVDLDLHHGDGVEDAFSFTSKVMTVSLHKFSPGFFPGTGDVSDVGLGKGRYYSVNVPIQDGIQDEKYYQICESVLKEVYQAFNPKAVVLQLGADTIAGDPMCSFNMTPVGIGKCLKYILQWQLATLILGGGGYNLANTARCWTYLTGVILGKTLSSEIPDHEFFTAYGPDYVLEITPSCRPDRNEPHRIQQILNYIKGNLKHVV

[4] = target: Histone deacetylase 1 (Homo sapiens) (UniProt Q13547); test: Inhibition of HDAC1 (unknown origin) after 60 mins by SAMDI […] analysis; method in brief: as §1
Histone deacetylase 1 (Homo sapiens), sequence (Q13547 whole entry): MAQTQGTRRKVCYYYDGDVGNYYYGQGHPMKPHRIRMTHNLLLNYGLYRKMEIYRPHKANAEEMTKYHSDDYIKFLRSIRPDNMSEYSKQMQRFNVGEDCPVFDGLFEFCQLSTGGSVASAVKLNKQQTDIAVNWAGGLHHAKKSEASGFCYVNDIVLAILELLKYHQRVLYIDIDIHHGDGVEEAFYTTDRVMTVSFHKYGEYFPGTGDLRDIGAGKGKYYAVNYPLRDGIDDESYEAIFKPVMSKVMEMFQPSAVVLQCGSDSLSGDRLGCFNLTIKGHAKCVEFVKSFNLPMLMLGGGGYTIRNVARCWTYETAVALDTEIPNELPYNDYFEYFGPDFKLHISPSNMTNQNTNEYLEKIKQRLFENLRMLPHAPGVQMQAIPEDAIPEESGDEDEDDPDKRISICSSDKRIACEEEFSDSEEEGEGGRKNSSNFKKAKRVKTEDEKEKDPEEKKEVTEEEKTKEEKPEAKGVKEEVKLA

[5] = Aqueous solubility of the compound; format: physicochemical; conditions: buffer
DU-145 = test: Cytotoxicity against human DU145 cells assessed as growth inhibition by MTS assay; format: functional, cell-based
Method in brief: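 Cells kept at 37°C in 5% CO2. DU-145 grew in EMEM and LNCaP in RPMI 1640, each with 10% FBS. Cells were plated 24 h before compound treatment, with top concentration 20 μM and final DMSO 0.1%. Viability was read by MTS per the kit protocol. IC50 is mean ± SD from at least 2 independent triplicate experiments.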

LNCaP = test: Cytotoxicity against human LNCAP cells assessed as growth inhibition by MTS assay; format: functional, cell-based
Method in brief: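 Cells kept at 37°C in 5% CO2. Cells were plated 24 h before compound treatment, with top concentration 20 μM and final DMSO 0.1%. Viability was read by MTS per the kit protocol. IC50 is mean ± SD from at least 2 independent triplicate experiments.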

Jurkat = test: cells; format: functional, cell-based, Homo sapiens
[6] = target: T2, Histone deacetylase 8 (Homo sapiens); test: Inhibition of HDAC8 (unknown origin) at 10 uM after 60 mins by SAMDI […] analysis relative to control; method in brief: as §1
Histone deacetylase 8 = target: T3, Histone deacetylase 8 (Homo sapiens, UniProt Q9BY41); test: as §2
T3 sequence (Q9BY41 whole entry): T2 sequence (whole entry)

[7] = Homo sapiens, DU-145, read-out: IC50
[8] = Homo sapiens, LNCaP, read-out: IC50
[9] = Homo sapiens, Jurkat, 72 h, read-out: IC50

Structure (SMILES)	inhibition [2]	inhibition [3]	inhibition [4]	other results
N#Cc1cccc(-c2ccc(Cn3cccc(O)c3=S)cc2)c1				inhibition [1]: 44%
Oc1ccc[nH]c1=S				solubility [5]: < 65 µg/mL; IC50 (DU-145; du-145): Not Active; IC50 (LNCaP; lncap): Not Active; IC50 (Jurkat; jurkat): Not Active
Cn1cccc(O)c1=O	inactive	inactive	inactive	
CN(C)c1ccc(-c2ccc(Cn3cccc(O)c3=S)cc2)cc1				solubility [5]: < 65 µg/mL; IC50 (DU-145; [7]): > 20 µM; IC50 (LNCaP; [8]): 16.2 µM; inhibition [1]: < 20%; IC50 (Jurkat; [9]): 10.6 µM
CN(C)c1ccc(-c2ccc(Cn3cccc(O)c3=O)cc2)cc1	inactive	inactive	inactive	
CN(C)c1ccc(-c2ccc(Cn3cccc(O)c3=S)cc2)cn1				inhibition [6]: 34%
Cc1ccccc1-c1ccc(Cn2cccc(O)c2=O)cc1	inactive	inactive	inactive	
O=c1c(O)cccn1Cc1ccccc1	inactive	inactive	inactive	
CN(C)c1ccc(-c2ccc(Cn3cccc(O)c3=O)cc2)cn1	inactive	inactive	inactive	
Oc1cccnc1O				inhibition [6]: < 20%; inhibition [1]: < 20%
Oc1cccn(Cc2cn(-c3ccccc3)nn2)c1=S				IC50 (DU-145; [7]): > 20 µM; IC50 (LNCaP; [8]): 13.1 µM; IC50 (Jurkat; [9]): 4.68 µM; IC50 (Histone deacetylase 8): 1.57 µM
Cc1ccccc1-c1ccc(Cn2cccc(O)c2=S)cc1				IC50 (LNCaP; [8]): 7.75 µM

The next lines start with results.

inhibition [2]	inhibition [3]	inhibition [4]	Structure (SMILES)	other results
inactive	inactive	inactive	Cc1ccc(-c2ccc(Cn3cccc(O)c3=O)cc2)cc1	
inactive	inactive	inactive	N#Cc1ccc(-c2ccc(Cn3cccc(O)c3=O)cc2)cc1	
inactive	inactive	inactive	Cc1cccc(-c2ccc(Cn3cccc(O)c3=O)cc2)c1	
inactive	inactive	inactive	O=c1c(O)cccn1Cc1ccc(-c2ccccc2)cc1	
inactive	inactive	inactive	N#Cc1cccc(-c2ccc(Cn3cccc(O)c3=O)cc2)c1	
inactive	inactive	inactive	O=c1c(O)cccn1Cc1ccc(-c2ccncc2)cc1	
